Results from ChEMBL document CHEMBL2169757, “Discovery, synthesis, and biological evaluation of a novel group of selective inhibitors of filoviral entry” (J Med Chem, 2011).
Active and inactive are the calls of the source. The rule behind the calls is not given here.

Experiments:
Format in all cases: cell-based
293T [1] = assay: Inhibition of compound-pretreated Ebolavirus GP pseudotyped in HIV virions infected in human 293T cells assessed as viral-cell entry at 60 uM after 48 hrs by luciferase gene assay relative to DMSO-treated control; design: scale not given: the % may be the effect or the level left; details: Zaire ebolavirus
Outline: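 Ebola GP-pseudotyped HIV luciferase virions were mixed with compound (60 μM final) before infecting 293T cells. Medium was changed after overnight incubation, and luciferase was read from lysates at 48 h. Result is % infectivity relative to DMSO vehicle (0.1~0.2% final).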

HeLa [2] = assay: Inhibition of compound-pretreated VSV GP pseudotyped in HIV virions infected in human HeLa cells assessed as inhibition of viral-cell entry after 48 hrs by luciferase gene assay relative to DMSO-treated control; details: Vesicular stomatitis virus
293T [3] = assay: Inhibition of compound-pretreated VSV GP pseudotyped in HIV virions infected in human 293T cells assessed as inhibition of viral-cell entry after 48 hrs by luciferase gene assay relative to DMSO-treated control; details: Vesicular stomatitis virus
[4] = (§1) Inhibition of compound-pretreated Ebolavirus GP pseudotyped in HIV virions infected in human HeLa cells assessed as inhibition of viral-cell entry after 48 hrs by luciferase gene assay relative to DMSO-treated control; details: Zaire ebolavirus
Outline: (§2)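 Pseudotypes were briefly preincubated with compound at room temperature, then added to 293T or HeLa cells seeded the day before. Medium was replaced after overnight incubation, and cells were lysed at 48 h for firefly luciferase reading. Single point was 30 μM; curves spanned 3.75–120 or 3.75–60 μM. Infectivity was taken as % of DMSO control, from 3–5 independent experiments.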

HeLa [5] = assay: as §1; details: Zaire ebolavirus; outline: as §2
[6] = (§3) Inhibition of compound-pretreated Ebolavirus GP pseudotyped in HIV virions infected in human 293T cells assessed as inhibition of viral-cell entry after 48 hrs by luciferase gene assay relative to DMSO-treated control; details: Zaire ebolavirus, HEK-293T; outline: as §2
293T [7] = assay: as §3; details: Zaire ebolavirus; outline: as §2
A549 = assay: Inhibition of compound-pretreated Marburg GP pseudotyped in HIV virions infected in human A549 cells assessed as inhibition of viral-cell entry at 60 uM after 48 hrs by luciferase gene assay relative to DMSO-treated control; details: Marburgvirus
Outline: (§4)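 HIV luciferase virions pseudotyped with Marburg GP (Lake Victoria) were preincubated with compound (60 μM final), then added to 293T, HeLa or A549 cells. Medium was replaced after overnight incubation, and lysates were read for luciferase at 48 h. Values are % of DMSO control, mean ± standard error of three independent experiments.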

HeLa [8] = assay: Inhibition of compound-pretreated Marburg GP pseudotyped in HIV virions infected in human HeLa cells assessed as inhibition of viral-cell entry at 60 uM after 48 hrs by luciferase gene assay relative to DMSO-treated control; details: Marburgvirus; outline: as §4
293T [9] = assay: Inhibition of compound-pretreated Marburg GP pseudotyped in HIV virions infected in human 293T cells assessed as inhibition of viral-cell entry at 60 uM after 48 hrs by luciferase gene assay relative to DMSO-treated control; details: Marburgvirus; outline: as §4
HeLa [10] = assay: Inhibition of compound-pretreated VSV GP pseudotyped in HIV virions infected in human HeLa cells assessed as inhibition of viral-cell entry at 120 uM after 48 hrs by luciferase gene assay relative to DMSO-treated control; details: Vesicular stomatitis virus
293T [11] = assay: Inhibition of compound-pretreated VSV GP pseudotyped in HIV virions infected in human 293T cells assessed as inhibition of viral-cell entry at 120 uM after 48 hrs by luciferase gene assay relative to DMSO-treated control; details: Vesicular stomatitis virus
HeLa [12] = assay: Inhibition of compound-pretreated Ebolavirus GP pseudotyped in HIV virions infected in human HeLa cells assessed as inhibition of viral-cell entry at 30 uM after 48 hrs by luciferase gene assay relative to DMSO-treated control; details: Zaire ebolavirus; outline: as §2
293T [13] = assay: Inhibition of compound-pretreated Ebolavirus GP pseudotyped in HIV virions infected in human 293T cells assessed as inhibition of viral-cell entry at 30 uM after 48 hrs by luciferase gene assay relative to DMSO-treated control; details: Zaire ebolavirus; outline: as §2
HEK-293T [14] = assay: Cytotoxicity against human 293T cells infected with Ebolavirus GP pseudotyped in HIV virions assessed as effect on cell morphology at 60 uM
Outline: (§5)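 Compounds at 60 μM final were mixed with Ebola GP-pseudotyped HIV luciferase virions and added to 293T cells. Cell morphology and growth were checked by light microscopy at 24 and 48 h post-infection. Vehicle was DMSO at 0.1~0.2% final.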

HEK-293T [15] = assay: Cytotoxicity against human 293T cells infected with Ebolavirus GP pseudotyped in HIV virions assessed as effect on cell growth at 60 uM; outline: as §5
HEK-293T [16] = assay: Cytotoxicity against human 293T cells infected with Ebolavirus GP pseudotyped in HIV virions assessed as cell death at 60 uM; outline: as §5

SMILES: CCN(CC)CC(=O)NCc1cc(-c2ccc(OC)c(OC)c2)no1
- Activity (293T [1]): 160%

SMILES: CCN(CC)CC(=O)NCc1cn(-c2c(Br)cc(Br)cc2Br)nn1
- inhibition (HeLa [2]): inactive
- inhibition (293T [3]): inactive
- IC50 [4]: 5 µM
- inhibition (HeLa [5]): Dose-dependent effect
- IC50 [6]: 5 µM
- inhibition (293T [7]): Dose-dependent effect
- Activity (293T [1]): 3%

SMILES: CCN(CC)CC(=O)NCc1cc(-c2ccc(Cl)cc2)no1
- Activity (293T [1]): 17%

SMILES: CCN(CC)CC(=O)NCc1cn(-c2ccccc2[N+](=O)[O-])nn1
- Activity (293T [1]): 66%

SMILES: CCN(CC)CC(=O)NCc1cc(-c2ccc(I)cc2)no1
- inhibition (A549): Active
- inhibition (HeLa [8]): Active
- inhibition (293T [9]): Active
- inhibition (HeLa [2]): inactive
- inhibition (293T [3]): inactive
- IC50 [4]: 2.5 µM
- inhibition (HeLa [5]): Dose-dependent effect
- IC50 [6]: 2.5 µM
- inhibition (293T [7]): Dose-dependent effect
- Activity (293T [1]): 6%

SMILES: COc1ccc(-c2cc(CNC(=O)OCC(C)C)on2)cc1
- Activity (293T [1]): 118%

SMILES: CC(C)C(=O)NCc1cc(-c2ccc(Br)cc2)no1
- Activity (293T [1]): 116%

SMILES: CCN(CC)CC(=O)NCc1cc(-c2ccccc2OC)no1
- Activity (293T [1]): 87%

SMILES: CCN(CC)CC(=O)NCc1cc(-c2ccc(OC)cc2)no1
- inhibition (A549): 20%
- inhibition (HeLa [8]): 20%
- inhibition (293T [9]): 20%
- inhibition (HeLa [10]): inactive
- inhibition (293T [11]): inactive
- IC50 [4]: 30 µM
- inhibition (HeLa [5]): Dose-dependent effect
- IC50 [6]: 30 µM
- inhibition (293T [7]): Dose-dependent effect
- inhibition (HeLa [12]): > 50%
- inhibition (293T [13]): > 50%
- Activity (293T [1]): 56%

SMILES: CCN(CC)CC(=O)NCc1cn(-c2ccc(Br)cc2)nn1
- Activity (293T [1]): 18%

SMILES: CCN(CC)CC(=O)NCc1cc(-c2ccc(C)cc2)no1
- Activity (HEK-293T [14]): Non-toxic
- Activity (HEK-293T [15]): Non-toxic
- Activity (293T [1]): 381%

SMILES: CCN(CC)CC(=O)NCc1cc(-c2c(F)c(F)c(F)c(F)c2F)no1
- Activity (293T [1]): 52%

SMILES: CC(=O)NCc1cc(-c2ccc(Br)cc2)no1
- Activity (HEK-293T [14]): Non-toxic
- Activity (HEK-293T [15]): Non-toxic
- Activity (293T [1]): 105%

SMILES: CCN(CC)CC(=O)NCc1cn(-c2ccccc2Br)nn1
- Activity (293T [1]): 19%

SMILES: CCN(CC)CC(=O)NCc1cn(-c2ccccc2)nn1
- Activity (293T [1]): 46%

SMILES: COc1ccc(-c2cc(CNC(=O)CBr)on2)cc1
- Activity (293T [1]): 121%

SMILES: O=C(CBr)NCc1cc(-c2ccc(Br)cc2)no1
- Activity (HEK-293T [16]): Toxic

SMILES: CCN(CC)CC(=O)NCc1cc(-c2ccc(C(F)(F)F)cc2)no1
- Activity (293T [1]): 24%

SMILES: CCN(CC)CC(=O)NCc1cn(-c2ccc(OC)cc2[N+](=O)[O-])nn1
- Activity (293T [1]): 92%

SMILES: CCN(CC)CC(=O)NCc1cc(-c2cccc(OC)c2)no1
- inhibition (HeLa [2]): inactive
- inhibition (293T [3]): inactive
- IC50 [4]: 10 µM
- inhibition (HeLa [5]): Dose-dependent effect
- IC50 [6]: 10 µM
- inhibition (293T [7]): Dose-dependent effect
- Activity (293T [1]): 4%

SMILES: COc1ccc(-c2cc(CNC(=O)[C@H](CS)NC(C)=O)on2)cc1
- Activity (HEK-293T [14]): Non-toxic
- Activity (HEK-293T [15]): Non-toxic
- Activity (293T [1]): 421%

SMILES: COc1ccc(-c2cc(CNC(=O)[C@H](CC(=O)OCc3ccccc3)NC(=O)OC(C)(C)C)on2)cc1
- Activity (293T [1]): 118%

SMILES: CCCc1cc(CNC(=O)CN(CC)CC)on1
- Activity (293T [1]): 102%

SMILES: CCN(CC)CC(=O)NCc1cn(-c2cccc(I)c2)nn1
- Activity (293T [1]): 111%

SMILES: CCN(CC)CC(=O)NCc1cn(-c2ccc(OC)cc2)nn1
- Activity (293T [1]): 58%

SMILES: CCN(CC)CC(=O)NCc1cc(-c2ccc(O)cc2)no1
- Activity (293T [1]): 132%

SMILES: O=C1NC2(CCCC2)C(COc2ccccc2)O1 (stereo not given)
- inhibition (HeLa [10]): Active
- inhibition (293T [11]): Active

SMILES: O=C(NCc1cc(-c2ccc(Br)cc2)no1)c1ccccc1
- Activity (293T [1]): 82%

SMILES: COc1ccc(-c2cc(CNC(=O)CNC(=O)OCc3ccccc3)on2)cc1
- Activity (293T [1]): 148%

SMILES: CCN(CC)CC(=O)NCc1cc(-c2ccc(OC)c(I)c2)no1
- Activity (293T [1]): 4%

SMILES: CCN(CC)CC(=O)NCc1cn(-c2ccc(Cl)cc2)nn1
- Activity (293T [1]): 105%

SMILES: COc1ccc(-c2cc(CNC(=O)[C@@H](NC(=O)OCc3ccccc3)C3CCCN3C(=O)OCc3ccccc3)on2)cc1 (stereo not given in full)
- Activity (293T [1]): 254%

SMILES: CCN(CC)CC(=O)NCc1cn(Cc2ccccc2)nn1
- Activity (293T [1]): 35%

SMILES: CCC(=O)NCc1cc(-c2ccc(Br)cc2)no1
- Activity (293T [1]): 99%

SMILES: CCN(CC)CC(=O)NCc1cc(-c2cccc([N+](=O)[O-])c2)no1
- Activity (293T [1]): 37%

SMILES: COc1ccc(-c2cc(CNC(=O)[C@H](Cc3ccccc3)NC(=O)OC(C)(C)C)on2)cc1
- Activity (293T [1]): 188%

SMILES: CCN(CC)CC(=O)NCc1cc(-c2c(C)cccc2C)no1
- Activity (293T [1]): 59%

SMILES: CCN(CC)CC(=O)NCc1cn(-c2ccc(I)cc2)nn1
- inhibition (A549): > 90%
- inhibition (HeLa [8]): > 90%
- inhibition (293T [9]): Active
- inhibition (HeLa [2]): inactive
- inhibition (293T [3]): inactive
- IC50 [4]: 5 µM
- inhibition (HeLa [5]): Dose-dependent effect
- IC50 [6]: 5 µM
- inhibition (293T [7]): Dose-dependent effect
- Activity (293T [1]): 4%

SMILES: CCCCCCCn1cc(CNC(=O)CN(CC)CC)nn1
- Activity (293T [1]): 60%

SMILES: CCN(CC)CC(=O)NCc1cn(-c2cccc(OC)c2)nn1
- Activity (293T [1]): 90%

SMILES: CCN(CC)CC(=O)NCc1cc(-c2ccc(Br)cc2)no1
- Activity (293T [1]): 30%

SMILES: COc1ccc(-c2cc(CNC(=O)[C@@H](NC(=O)OCc3ccccc3)C(C)C)on2)cc1
- Activity (293T [1]): 220%

SMILES: CCN(CC)CC(=O)NCc1cc(-c2ccccc2)no1
- Activity (293T [1]): 181%

SMILES: CCN(CC)CC(=O)NCc1cc(-c2ccc([N+](=O)[O-])cc2)no1
- Activity (293T [1]): 30%

SMILES: CCN(CC)CC(=O)NCc1cn(-c2c(Cl)cc(Cl)cc2Cl)nn1
- Activity (293T [1]): 33%

SMILES: COc1ccc(-c2cc(CNC(=O)[C@@H](N)Cc3ccccc3)on2)cc1
- Activity (293T [1]): 106%

SMILES: CCN(CC)CC(=O)NCc1cc(-c2ccco2)no1
- Activity (293T [1]): 77%
